For data set [1], the system named is Mus musculus. The data set can be described thus: Induction of radioiodine secretion from 14 days iodine-poor diet fed mouse thyroid assessed as blood [125I] level at 6 mg/kg, iv after 2 hrs pretreated with 10 ug L-thyroxine and [125-I] relative to control by McKenzie Bioassay. The class given is functional, Thyroid gland. Put shortly:
(§1)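 Weanling female mice (14–16 g) fed an iodine-poor diet for 14 days, then given 10 μg L-thyroxine sc and 6–8 μCi 125I ip, with L-thyroxine (1 mg/l) in drinking water for 3 days. On day 4, cyclic nucleotides were given into the tail vein as sodium salts in aqueous solution, pH 7.4. Orbital-sinus blood was sampled at 0 and 2 h and γ-counted. Result is cpm(2 h)/cpm(0 h) × 100; mean of about six animals per dose.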

The test system of data set [2] is Mus musculus. The data set can be described thus: Induction of serum thyroxine level in Swiss mouse measured per 100 ml at 1 mg, iv after 1 hr by radioimmunoassay (reference value: 4.20 +/- 0.25 to 6.06 +/- 0.36 ug). The class given is functional.
Data set [3] deals with Mus musculus. In words: Induction of radioiodine secretion from 14 days iodine-poor diet fed mouse thyroid assessed as blood [125I] level at 30 mg/kg, iv after 2 hrs pretreated with 10 ug L-thyroxine and [125-I] relative to control by McKenzie Bioassay. The class given is functional, Thyroid gland. The essentials:
as §1

Data set [4] relates to Mus musculus. The data set can be described thus: Induction of radioiodine secretion from 14 days iodine-poor diet fed mouse thyroid assessed as blood [125I] level at 45 mg/kg, iv after 2 hrs pretreated with 10 ug L-thyroxine and [125-I] relative to control by McKenzie Bioassay. The class given is functional, Thyroid gland. The essentials:
as §1

Data set [5] has as its system Mus musculus. The data set can be described thus: Induction of radioiodine secretion from 14 days iodine-poor diet fed mouse thyroid assessed as blood [125I] level at 15 mg/kg, iv after 2 hrs pretreated with 10 ug L-thyroxine and [125-I] relative to control by McKenzie Bioassay. The class given is functional, Thyroid gland. The essentials: as §1
The test system of data set [6] is Mus musculus. The data set can be described thus: Induction of radioiodine secretion from 14 days iodine-poor diet fed mouse thyroid assessed as blood [125I] level at 60 mg/kg, iv after 2 hrs pretreated with 10 ug L-thyroxine and [125-I] relative to control by McKenzie Bioassay. The class given is functional, Thyroid gland.
The nature of data set [7]: Toxicity in iv dosed mouse. The class given is organism-based. The settings on record: in vivo. Put shortly:
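Female mice (14–16 g, post-weaning) kept 14 days on an iodine-poor diet. They were then given 10 μg L-thyroxine sc and 6–8 μCi 125I ip, followed by L-thyroxine 1 mg/l in drinking water for 3 days. On day 4, cyclic nucleotides were injected into the tail vein as sodium salts in aqueous solution, pH 7.4, at 6–60 mg/kg. Deaths were recorded per dose group of about six animals.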

Data set [8] deals with Mus musculus. The data set can be described thus: Induction of serum thyroxine level in Swiss mouse measured per 100 ml at 1 mg, iv after 2 hrs by radioimmunoassay (reference value: 4.20 +/- 0.25 to 6.06 +/- 0.36 ug). The class given is functional.
Data set [9] can be described thus: Stability of the compound assessed as hydrolysis in presence of phosphodiesterase. It is filed as ADME.

A word on the LD50: it is the dose expected to kill half of the subjects tested. A low value points to a more toxic substance.

Regarding `Nc1ncnc2c1nc(N)n2[C@@H]1O[C@@H]2COP(=O)([O-])O[C@H]2[C@H]1O.[Na+]`, the Activity in the data set on Mus musculus [1] is on record as 226%; with Mus musculus [3], 607%; in the data set with Mus musculus [4], 818%; in the data set on Mus musculus [5], 663%. In the data set with Mus musculus [2], the serum T4 stood at 6.84 µg/dL.
In the case of `CCCC(=O)O[C@@H]1[C@@H]2OP(=O)([O-])OC[C@H]2O[C@H]1n1c(S)nc2c(N)ncnc21.[Na+]`, the Activity in the data set with Mus musculus [6] is listed as 190%; in the data set with Mus musculus [3], 153%; in the data set with Mus musculus [5], 155%. Besides, the LD50 in data set [7] is over 200 mg/kg.
For the molecule `Nc1ncnc2c1nc(Br)n2[C@@H]1O[C@@H]2COP(=O)([O-])O[C@H]2[C@H]1O.[Na+]`, the Activity in the data set on Mus musculus [6] is on record as 488%; with Mus musculus [1], 248%; in the data set with Mus musculus [3] it was 331%; with Mus musculus [5], 284%.
Consider `CCCC(=O)Nc1ncnc2c1nc(S)n2[C@@H]1O[C@@H]2COP(=O)([O-])O[C@H]2[C@H]1O.[Na+]`, for which the Activity in the data set on Mus musculus [6] worked out at 630%; in the data set with Mus musculus [3] it was 342%; in the data set on Mus musculus [5] it was 139%. In addition, the LD50 in data set [7] was over 200 mg/kg.
On to `CCCC(=O)O[C@@H]1[C@@H]2OP(=O)([O-])OC[C@H]2O[C@H]1n1c(SC)nc2c(N)ncnc21.[Na+]`, for which the Activity in the data set with Mus musculus [3] worked out at 156%; in the data set with Mus musculus [4], 110%. The molecule also yielded an LD50 in data set [7] of over 200 mg/kg.
On to `CSc1nc2c(N)ncnc2n1[C@@H]1O[C@H](COP(=O)(O)O)[C@@H](O)[C@H]1O`, for which the serum T4 in the data set with Mus musculus [8] worked out at 4.78 µg/dL; with Mus musculus [2] it was 4.44 µg/dL. Also, in the data set on Mus musculus [3], the Activity worked out at 112%.
For the molecule `CCCC(=O)Nc1ncnc2c1nc(SC)n2[C@@H]1O[C@@H]2COP(=O)([O-])O[C@H]2[C@H]1O.[Na+]`, the Activity with Mus musculus [6] is 533%; with Mus musculus [3], 204%; with Mus musculus [5], 121%. The same molecule had an LD50 in data set [7] of over 200 mg/kg.
With `Nc1ncnc2c1nc(S)n2[C@@H]1O[C@@H]2COP(=O)([O-])O[C@H]2[C@H]1O.[Na+]`, the Activity in the data set on Mus musculus [1] is listed as 136%.
With `Nc1ncnc2c1nc(SCc1ccccc1)n2[C@@H]1O[C@@H]2COP(=O)([O-])O[C@H]2[C@H]1O.[Na+]`, the Activity in the data set on Mus musculus [1] is listed as 135%; with Mus musculus [3], 195%; in the data set on Mus musculus [5], 183%.
As to `CCCC(=O)Nc1ncnc2c1nc(S)n2[C@@H]1O[C@@H]2COP(=O)([O-])O[C@H]2[C@H]1OC(=O)CCC.[Na+]`, the Activity with Mus musculus [6] was found to be 238%; in the data set on Mus musculus [3], 177%; in the data set with Mus musculus [5], 154%. In the data set with Mus musculus [2], this molecule had a serum T4 of 4.3 µg/dL. Besides, the LD50 in data set [7] was over 200 mg/kg.
In the same order, the values of `CCCC(=O)Nc1ncnc2c1nc(O)n2[C@@H]1O[C@@H]2COP(=O)([O-])O[C@H]2[C@H]1OC(=O)CCC.[Na+]` are 582%, 500%, 184%, 5.58 µg/dL and over 200 mg/kg.
As to `CSc1nc2c(N)ncnc2n1[C@@H]1O[C@@H]2COP(=O)([O-])O[C@H]2[C@H]1O.[Na+]`, the serum T4 stood at 6.47 µg/dL with Mus musculus [8] and 6.32 µg/dL in the data set with Mus musculus [2]. The Activity is given as 492% in the data set on Mus musculus [1], 804% in the data set on Mus musculus [3] and 645% in the data set with Mus musculus [5].
Consider `CCCC(=O)Nc1ncnc2c1nc(N)n2[C@@H]1O[C@@H]2COP(=O)([O-])O[C@H]2[C@H]1OC(=O)CCC.[Na+]`, for which the Activity in the data set with Mus musculus [6] is listed as 164%; in the data set with Mus musculus [3], 146%. The molecule further showed an LD50 in data set [7] of over 200 mg/kg.
On to `[N-]=[N+]=Nc1nc2c(N)ncnc2n1[C@@H]1O[C@@H]2COP(=O)([O-])O[C@H]2[C@H]1O.[Na+]`, for which the Activity in the data set with Mus musculus [1] is 227%; in the data set on Mus musculus [3], 633%; with Mus musculus [5], 594%. Besides, in the data set with Mus musculus [2], the serum T4 was 6.19 µg/dL.
For the molecule `Nc1ncnc2c1nc(O)n2[C@@H]1O[C@@H]2COP(=O)([O-])O[C@H]2[C@H]1O.[Na+]`, in the data set with Mus musculus [5], the Activity was found to be 114%.
Take `CCCC(=O)Nc1ncnc2c1nc(SCc1ccccc1)n2[C@@H]1O[C@@H]2COP(=O)([O-])O[C@H]2[C@H]1OC(=O)CCC.[Na+]`: the Activity in the data set on Mus musculus [6] is on record as 123%; with Mus musculus [1] it was 116%; in the data set on Mus musculus [3] it was 141%; in the data set with Mus musculus [5], 170%.
Regarding `CCCC(=O)Nc1ncnc2c1nc(SCc1ccccc1)n2[C@@H]1O[C@@H]2COP(=O)([O-])O[C@H]2[C@H]1O.[Na+]`, the Activity in the data set on Mus musculus [6] amounted to 197%; in the data set with Mus musculus [3], 122%; in the data set on Mus musculus [5], 146%. In data set [7], the LD50 was over 200 mg/kg.
For `CCCC(=O)Nc1ncnc2c1nc(SC)n2[C@@H]1O[C@@H]2COP(=O)([O-])O[C@H]2[C@H]1OC(=O)CCC.[Na+]`, in that order: 174%, 125%, 150% and over 200 mg/kg.
Take `CCCC(=O)Nc1ncnc2c1ncn2[C@@H]1O[C@@H]2COP(=O)([O-])O[C@H]2[C@H]1OC(=O)CCC.[Na+]`: the figures for the Activity in the data set with Mus musculus [6] and in the data set with Mus musculus [3] were 245% and 136%, respectively. Moreover, the serum T4 in the data set on Mus musculus [2] amounted to 5.15 µg/dL. Further, the Stability entry in data set [9] is reported as “Stable”. In data set [7], this molecule displayed an LD50 of over 200 mg/kg.
On to `[Cl-].[Na+]` [SODIUM CHLORIDE], for which the serum T4 in the data set with Mus musculus [8] is 5.83 µg/dL; in the data set on Mus musculus [2] it was 6 µg/dL.

The record behind these values is ChEMBL document CHEMBL3272186, “Synthesis of new cyclic nucleotides and their differential stimulatory effects on thyroid function in mice” (J Med Chem, 1976).
